Measured values: ChEMBL document CHEMBL4837232, “Synthesis, in vitro antiprotozoal activity, molecular docking and molecular dynamics studies of some new monocationic guanidinobenzimidazoles” (Eur J Med Chem, 2021)
Converted amounts (≈) assume the structure as drawn.

What was measured:
[1] = tested on: Plasmodium falciparum; experiment: Antiplasmodial activity against bloodstream form of Plasmodium falciparum NF54 […] assessed as reduction in [3H]-hypoxanthine incorporation pretreated for 48 hrs followed by [3H]-hypoxanthine addition measured after 24 hrs by liquid scintillation counting method; format: functional, organism-based
[2] = tested on: Trypanosoma cruzi; experiment: Antitrypanosomal activity against Trypanosoma cruzi Tulahuen C4 strain amastigotes infected in rat L6 cells measured after 96 hrs by inverted microscopy analysis; format: functional, organism-based; conditions: Tulahuen C4, L6, 96 h
[3] = tested on: L6; experiment: Cytotoxicity against rat L6 cells assessed as reduction in cell viability incubated for 70 hrs by resazurin dye based fluorescence assay; conditions: L6, 70 h
Procedure, shortened: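 Uses cultured L-6 rat skeletal myoblasts with an Alamar Blue viability read-out, run per an earlier protocol. The IC50 is the mean of at least two independent experiments, with individual values within a factor of two.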

[4] = tested on: Trypanosoma brucei rhodesiense; experiment: Antitrypanosomal activity against bloodstream form of Trypanosoma brucei rhodesiense STIB900 incubated for 70 hrs by resazurin dye-based fluorometric analysis; format: functional, organism-based; conditions: STIB900, 70 h
[5] = tested on: Leishmania donovani; experiment: Antileishmanial activity against Leishmania donovani MHOM/ET/67/L82 amastigotes measured after 70 hrs by resazurin dye based fluorometric analysis; format: functional, organism-based; conditions: MHOM/ET/67/L82, 70 h
[6] = Selectivity index, ratio of IC50 for cytotoxicity against rat L6 cells to IC50 for antitrypanosomal activity against Trypanosoma cruzi Tulahuen C4 strain amastigotes infected in rat L6 cell; format: toxicity, cell-based; conditions: read-out: Ratio IC50
Procedure, shortened: (§1)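 Each index is the L6-cell IC50 divided by the IC50 for the given parasite. Each IC50 is the mean of at least two independent experiments, agreeing within a factor of two.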

[7] = Selectivity index, ratio of IC50 for cytotoxicity against rat L6 cells to IC50 for antileishmanial activity against Leishmania donovani MHOM/ET/67/L82 amastigotes; format: toxicity, cell-based; conditions: read-out: Ratio IC50; procedure, shortened: as §1
[8] = Selectivity index, ratio of IC50 for cytotoxicity against rat L6 cells to IC50 for antiplasmodial activity against bloodstream form of Plasmodium falciparum NF54; format: toxicity, cell-based; conditions: read-out: Ratio IC50; procedure, shortened: as §1
[9] = Selectivity index, ratio of IC50 for cytotoxicity against rat L6 cells to IC50 for antitrypanosomal activity against bloodstream form of Trypanosoma brucei rhodesiense STIB900; format: toxicity, cell-based; conditions: read-out: Ratio IC50; procedure, shortened: as §1

| Structure (SMILES) | IC50 [1] [µg/mL] | IC50 [2] [µg/mL] | IC50 [4] [µg/mL] | IC50 [3] [µg/mL] | IC50 [5] [µg/mL] | selectivity ratio [6] | selectivity ratio [7] | selectivity ratio [8] | selectivity ratio [9] |
| --- | --- | --- | --- | --- | --- | --- | --- | --- | --- |
| N=C(N)Nc1ccc2[nH]c(-c3ccc4c(c3)Cc3ccccc3-4)nc2c1 | 0.168 (≈ 0.495 µM) | 34.3 (≈ 101 µM) | 6.03 (≈ 17.8 µM) | 43.6 (≈ 128 µM) | 40.3 (≈ 119 µM) |  |  |  |  |
| Cc1ncsc1-c1nc2cc(NC(=N)N)ccc2[nH]1 | 3.03 (≈ 11.1 µM) | 64 (≈ 235 µM) | 17.3 (≈ 63.5 µM) | 93 (≈ 341 µM) | 46.8 (≈ 172 µM) |  |  |  |  |
| N=C(N)Nc1ccc2[nH]c(-c3ccc4c(c3)OCCO4)nc2c1 | 0.82 (≈ 2.65 µM) | 75.1 (≈ 243 µM) | 10.1 (≈ 32.7 µM) | 73.5 (≈ 238 µM) | 56.2 (≈ 182 µM) |  |  |  |  |
| N=C(N)Nc1ccc2[nH]c(-c3cccc4cnccc34)nc2c1 | 2.72 (≈ 9 µM) | 8.57 (≈ 28.3 µM) | 3.8 (≈ 12.6 µM) | 44.6 (≈ 148 µM) | 46.3 (≈ 153 µM) |  |  |  |  |
| N=C(N)Nc1ccc2[nH]c(-c3cccc4ccccc34)nc2c1 | 1.41 (≈ 4.68 µM) | 63.6 (≈ 211 µM) | 11.8 (≈ 39.2 µM) | 48.9 (≈ 162 µM) | > 100 |  |  |  |  |
| COc1ccc(-c2nc3cc(NC(=N)N)ccc3[nH]2)cc1OC | 0.153 (≈ 0.491 µM) | > 100 | 23.8 (≈ 76.4 µM) | 78 (≈ 251 µM) | 97.8 (≈ 314 µM) |  |  |  |  |
| COc1ccc(Oc2ccc(-c3nc4cc(NC(=N)N)ccc4[nH]3)cc2)cc1OC | 0.052 (≈ 0.129 µM) | 58.6 (≈ 145 µM) | 12.5 (≈ 31 µM) | > 100 | 58 (≈ 144 µM) | > 2 | > 2 | > 1920 | > 8 |
| Cc1ccc(-c2nc3cc(NC(=N)N)ccc3[nH]2)c(C)c1 | 6.26 (≈ 22.4 µM) | > 100 | 40.8 (≈ 146 µM) | 97.8 (≈ 350 µM) | > 100 |  |  |  |  |
| N=C(N)Nc1ccc2[nH]c(-c3csc4ccccc34)nc2c1 | 0.57 (≈ 1.85 µM) | 53.1 (≈ 173 µM) | 12.1 (≈ 39.4 µM) | 40 (≈ 130 µM) | 58.6 (≈ 191 µM) |  |  |  |  |
| N=C(N)Nc1ccc2[nH]c(-c3ccc(-c4cccs4)s3)nc2c1 | 0.19 (≈ 0.56 µM) | 46.1 (≈ 136 µM) | 11.8 (≈ 34.8 µM) | 49.9 (≈ 147 µM) | 37.7 (≈ 111 µM) |  |  |  |  |

Now from value to compound, other results behind:

| IC50 [1] [µg/mL] | IC50 [2] [µg/mL] | IC50 [4] [µg/mL] | Structure (SMILES) | IC50 [3] [µg/mL] | IC50 [5] [µg/mL] | selectivity ratio [6] | selectivity ratio [7] | selectivity ratio [8] | selectivity ratio [9] |
| --- | --- | --- | --- | --- | --- | --- | --- | --- | --- |
| 4.07 (≈ 16.2 µM) | 61.2 (≈ 244 µM) | 11.6 (≈ 46.2 µM) | N=C(N)Nc1ccc2[nH]c(-c3ccccc3)nc2c1 | > 100 | > 100 |  |  |  |  |
| 1.89 (≈ 6.61 µM) | 90.5 (≈ 317 µM) | 29.5 (≈ 103 µM) | N=C(N)Nc1ccc2[nH]c(-c3ccc(Cl)cc3)nc2c1 | 71.1 (≈ 249 µM) | 64.5 (≈ 226 µM) |  |  |  |  |
| 0.018 (≈ 0.055 µM) | 54.3 (≈ 166 µM) | 21.5 (≈ 65.7 µM) | N=C(N)Nc1ccc2[nH]c(-c3ccc(-c4ccccc4)cc3)nc2c1 | 46.2 (≈ 141 µM) | 52.5 (≈ 161 µM) | 0.8 | 0.8 | 2360 | 2 |
| 0.226 (≈ 0.632 µM) | 38 (≈ 106 µM) | 13.6 (≈ 38.1 µM) | N=C(N)Nc1ccc2[nH]c(-c3ccc(OCc4ccccc4)cc3)nc2c1 | 43.2 (≈ 121 µM) | > 100 |  |  |  |  |
| 1.14 (≈ 3.23 µM) | 21.7 (≈ 61.5 µM) | 5.62 (≈ 15.9 µM) | N=C(N)Nc1ccc2[nH]c(-c3cc(-c4ccc(Cl)cc4)on3)nc2c1 | 46.8 (≈ 133 µM) | 7.7 (≈ 21.8 µM) |  |  |  |  |
| 0.279 (≈ 0.837 µM) | 36.5 (≈ 109 µM) | 16 (≈ 48 µM) | N=C(N)Nc1ccc2[nH]c(-c3ccc(-c4ccccc4)s3)nc2c1 | 48.4 (≈ 145 µM) | 44 (≈ 132 µM) |  |  |  |  |
| 1.17 (≈ 4.23 µM) | 89.5 (≈ 324 µM) | 18.2 (≈ 65.9 µM) | N#Cc1ccc(-c2nc3cc(NC(=N)N)ccc3[nH]2)cc1 | > 100 | > 100 |  |  |  |  |
| 37.2 (≈ 126 µM) | 59.1 (≈ 200 µM) | 72.1 (≈ 244 µM) | N=C(N)Nc1ccc2[nH]c(-c3ccc(C(=O)O)cc3)nc2c1 | > 100 | > 100 |  |  |  |  |
| 2.67 (≈ 9.29 µM) | 67 (≈ 233 µM) | 6.04 (≈ 21 µM) | N=C(N)Nc1ccc2[nH]c(-c3ccc(F)c(F)c3)nc2c1 | > 100 | > 100 |  |  |  |  |
| 1.87 (≈ 5.45 µM) | 49.5 (≈ 144 µM) | 16.1 (≈ 46.9 µM) | N=C(N)Nc1ccc2[nH]c(-c3ccc(Oc4ccccc4)cc3)nc2c1 | 51.6 (≈ 150 µM) | > 100 |  |  |  |  |
